≈ marks a conversion by molar mass, not a printed value. Calls of active or inactive are those of the source. No cut-off for these calls is given here.
Key:
[1] = tested on: Staphylococcus aureus; test: Antimicrobial activity against Staphylococcus aureus ATCC 29213 after 24 hrs by microdilution technique; assay type: functional; settings: ATCC 29213, 24 h
Summary of the method: (§1)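 MIC by microdilution per NCCLS 1997 guidelines. Bacteria were subcultured overnight on Mueller-Hinton agar at 37 °C and passaged at least twice. Compounds were serially two-fold diluted in DMSO from 1024 to 16, mixed with nutrient agar, and inoculated. Incubation was 37 °C in a humid chamber for 24 h. MIC = lowest concentration completely inhibiting macroscopic growth. DMSO, organism-only and medium-only wells served as controls.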

[2] = tested on: Rattus norvegicus; test: Antiinflammatory activity in male Sprague-Dawley rat assessed as inhibition of carrageenan-induced rat paw edema dosed subcutaneously equimolar to 70 mg/kg, sc ibuprofen administered 1 hr before carrageenan challenge measured 1 hr post carrageenan challenge relative to control; assay type: functional; settings: route subcutaneous
Summary of the method: (§2)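 Male Sprague-Dawley rats, 150–170 g, 5 per group. Compounds were given subcutaneously in DMSO at doses equimolar to the reference. One hour later, 0.1 mL of 1% carrageenan was injected subplantar into the right hind paw. Right-minus-left paw volume was read by water plethysmometer at 1, 2, 3 and 4 h. %inhibition = (1 − swelling treated/swelling control) × 100. Controls received DMSO s.c. Mean ± SE reported.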

[3] = tested on: Rattus norvegicus; test: Antiinflammatory activity in male Sprague-Dawley rats assessed as inhibition of carrageenan-induced rat paw edema dosed subcutaneously equimolar to 70 mg/kg, sc ibuprofen administered 1 hr before carrageenan challenge measured 2 hrs post carrageenan challenge relative to control; assay type: functional; settings: route subcutaneous; summary of the method: as §2
[4] = tested on: Rattus norvegicus; test: Antiinflammatory activity in male Sprague-Dawley rats assessed as inhibition of carrageenan-induced rat paw edema dosed subcutaneously equimolar to 70 mg/kg, sc ibuprofen administered 1 hr before carrageenan challenge measured 3 hrs post carrageenan challenge relative to control; assay type: functional; settings: route subcutaneous; summary of the method: as §2
[5] = tested on: Rattus norvegicus; test: Antiinflammatory activity in male Sprague-Dawley rats assessed as inhibition of carrageenan-induced rat paw edema dosed subcutaneously equimolar to 70 mg/kg, sc ibuprofen administered 1 hr before carrageenan challenge measured 4 hrs post carrageenan challenge relative to control; assay type: functional; settings: route subcutaneous; summary of the method: as §2
[6] = tested on: Bacillus subtilis; test: Antimicrobial activity against Bacillus subtilis ATCC 6633 after 24 hrs by microdilution technique; assay type: functional; settings: for MIC: ATCC 6633, 24 h; summary of the method: as §1
[7] = tested on: Bacillus subtilis; test: Antimicrobial activity against Bacillus subtilis ATCC 6633 at 20 to 30 ug/ml after 24 hrs by disk diffusion method; assay type: functional, organism-based
Summary of the method: (§3)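 Disc diffusion per Bauer et al. Inhibition zones were recorded. DMSO served as the solvent control. Amoxicillin and fluconazole served as reference agents.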

[8] = tested on: Staphylococcus aureus; test: Antimicrobial activity against Staphylococcus aureus ATCC 29213 at 20 to 30 ug/ml after 24 hrs by disk diffusion method; assay type: functional, organism-based; summary of the method: as §3
[9] = tested on: Escherichia coli; test: Antimicrobial activity against Escherichia coli ATCC 25922 at 20 to 30 ug/ml after 24 hrs by disk diffusion method; assay type: functional, organism-based; summary of the method: as §3
[10] = tested on: Pseudomonas aeruginosa; test: Antimicrobial activity against Pseudomonas aeruginosa ATCC […] at 20 to 30 ug/ml after 24 hrs by disk diffusion method; assay type: functional, organism-based; summary of the method: as §3
[11] = tested on: Candida albicans; test: Antimicrobial activity against Candida albicans ATCC 10231 at 20 to 30 ug/ml after 24 hrs by disk diffusion method; assay type: functional, organism-based; summary of the method: as §3
[12] = tested on: Mycolicibacterium phlei; test: Antimicrobial activity against Mycobacterium phlei ATCC 10142 at 20 to 30 ug/ml after 24 hrs by disk diffusion method; assay type: functional, organism-based
[13] = tested on: Escherichia coli; test: Antimicrobial activity against Escherichia coli ATCC 25922 after 24 hrs by microdilution technique; assay type: functional; settings: ATCC 25922, 24 h
Summary of the method: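 MIC by two-fold serial microdilution on Mueller-Hinton agar per NCCLS 1997. Compounds were dissolved in DMSO at 1024, 512, 256, 128, 64, 32 and 16 […] and mixed with sterile nutrient agar, then inoculated with bacteria subcultured overnight at 37 °C on MHA (passaged at least twice). Incubation was 37 °C in a humid chamber and endpoints were read at 24 h. MIC is the lowest concentration completely inhibiting macroscopic growth. DMSO, organism-only and medium-only wells served as controls.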

[14] = tested on: Pseudomonas aeruginosa; test: Antimicrobial activity against Pseudomonas aeruginosa ATCC […] after 24 hrs by microdilution technique; assay type: functional; summary of the method: as §1

| SMILES | MIC [1] [µg/mL] | inhibition in vivo [2] [%] | inhibition in vivo [3] [%] | inhibition in vivo [4] [%] | inhibition in vivo [5] [%] | MIC [6] [µg/mL] | Activity [7] | Activity [8] | Activity [9] | Activity [10] | Activity [11] | Activity [12] | inhibition in vivo at 70 mg/kg ([3]; dose equimolar to 70 mg/kg ibuprofen) [%] | Activity [6] | MIC [13] [µg/mL] | MIC [14] [µg/mL] |
| --- | --- | --- | --- | --- | --- | --- | --- | --- | --- | --- | --- | --- | --- | --- | --- | --- |
| CC(=O)Nc1c(C#N)c(-c2ccccc2)c(-c2ccccc2)n1-c1c(C)c(=O)n(-c2ccccc2)n1C | 256 (≈ 525 µM) | 1.73 | 3.07 | 66.5 | 46.4 | 256 (≈ 525 µM) | – | – | – | – | – | – | – | – | – | – |
| Cc1c(-n2c(-c3ccccc3)c(-c3ccccc3)c3c2ncn2nnnc32)n(C)n(-c2ccccc2)c1=O | – | – | – | – | – | – | inactive | inactive | inactive | inactive | inactive | inactive | – | – | – | – |
| Cc1c(-n2c(-c3ccccc3)c(-c3ccccc3)c3c(Nc4ccccc4)ncnc32)n(C)n(-c2ccccc2)c1=O | – | 1.99 | 5.11 | 13 | 27.9 | – | – | – | – | – | – | – | – | – | – | – |
| Cc1ccccc1Nc1ncnc2c1c(-c1ccccc1)c(-c1ccccc1)n2-c1c(C)c(=O)n(-c2ccccc2)n1C | – | 1.95 | 5.17 | 13.3 | 28 | – | – | – | – | – | – | – | – | – | – | – |
| Cc1c(-n2c(-c3ccccc3)c(-c3ccccc3)c3c(N/N=C/c4ccccc4)ncnc32)n(C)n(-c2ccccc2)c1=O | – | 47.8 | 59.6 | 90.8 | 48.4 | – | – | – | – | – | – | – | – | – | – | – |
| Cc1c(-n2c(-c3ccccc3)c(-c3ccccc3)c3c(NN)ncnc32)n(C)n(-c2ccccc2)c1=O | – | 43.7 | 46.1 | 65.1 | 54 | – | – | – | – | – | – | – | – | – | – | – |
| Cc1c(-n2c(N)c(C#N)c(-c3ccccc3)c2-c2ccccc2)n(C)n(-c2ccccc2)c1=O | – | 9.5 | 36.5 | 62.6 | 64.7 | 512 (≈ 1150 µM) | – | – | – | – | – | – | – | – | – | – |
| Cc1c(-n2c(-c3ccccc3)c(-c3ccccc3)c3c(=S)[nH]cnc32)n(C)n(-c2ccccc2)c1=O | – | 0 | 0 | 73.3 | 64.3 | – | inactive | inactive | inactive | inactive | inactive | inactive | – | – | – | – |
| Cc1c(-n2c(-c3ccccc3)c(-c3ccccc3)c3c(=O)[nH]cnc32)n(C)n(-c2ccccc2)c1=O | – | 63 | 60.6 | 60 | 27.1 | 256 (≈ 541 µM) | inactive | inactive | inactive | inactive | inactive | inactive | – | – | – | – |
| CC(C)Cc1ccc(C(C)C(=O)O)cc1 (stereo not drawn) [IBUPROFEN] | – | 6.08 | – | 60.7 | 69.5 | – | – | – | – | – | – | – | 45 | – | – | – |
| Cc1c(-n2c(N)c(C(N)=O)c(-c3ccccc3)c2-c2ccccc2)n(C)n(-c2ccccc2)c1=O | – | 19.1 | 26.1 | 47.8 | 62.5 | – | inactive | inactive | inactive | inactive | inactive | inactive | – | – | – | – |
| CCO/C=N/c1c(C#N)c(-c2ccccc2)c(-c2ccccc2)n1-c1c(C)c(=O)n(-c2ccccc2)n1C | – | – | – | – | – | – | inactive | inactive | inactive | inactive | inactive | inactive | – | – | – | – |
| Cc1nc2c(c(-c3ccccc3)c(-c3ccccc3)n2-c2c(C)c(=O)n(-c3ccccc3)n2C)c(=O)[nH]1 | – | 2.16 | 5.37 | 13.2 | 27.6 | – | – | – | – | – | – | – | – | Active | – | – |
| Cc1c(-n2c(-c3ccccc3)c(-c3ccccc3)c3c2ncn2ncnc32)n(C)n(-c2ccccc2)c1=O | – | 1.73 | 4.92 | 9.9 | 28.7 | – | – | – | – | – | – | – | – | – | – | – |
| Cc1c(-n2c(-c3ccccc3)c(-c3ccccc3)c3c(=N)[nH]cnc32)n(C)n(-c2ccccc2)c1=O | – | 0.89 | 2.35 | 11.4 | 27.5 | 512 (≈ 1080 µM) | – | – | – | – | – | – | – | – | – | – |
| Cc1c(-n2c(-c3ccccc3)c(-c3ccccc3)c3c(Cl)ncnc32)n(C)n(-c2ccccc2)c1=O | – | – | – | – | – | – | inactive | inactive | inactive | inactive | inactive | inactive | – | – | – | – |
| CC1(C)S[C@@H]2[C@H](NC(=O)[C@H](N)c3ccc(O)cc3)C(=O)N2[C@H]1C(=O)O [AMOXICILLIN] | 1 (≈ 2.74 µM) | – | – | – | – | 64 (≈ 175 µM) | – | – | – | – | – | – | – | – | 256 (≈ 701 µM) | 64 (≈ 175 µM) |

Source: ChEMBL document CHEMBL1806480, “New condensed pyrroles of potential biological interest syntheses and structure-activity relationship studies” (2011)
